Measured values reported in ChEMBL document CHEMBL3244354, “Syntheses and biological activities of 7 beta-methyl steroids” (J Med Chem, 1979).
Calls of active or inactive are those of the source. No cut-off for these calls is given here.

Assays:
[1] = tested on: Rattus norvegicus; experiment: Effect on ovarian weight in rat 13762 cells allografted Fischer 344 rat at 10 mg/kg, ip qd for 20 days relative to control; format: functional; details: route intraperitoneal
Procedure, shortened: (§1)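 Female Fischer 344 rats, about 40 days old, received subcutaneous right-side grafts of 13762 mammary adenocarcinoma on day 0. From day 1 they got test compound in sesame oil ip daily for 20 days at 10 or 100 (mg/kg)/day. Vehicle controls got 0.5 mL/day. Endpoints were survivors/treated and FBW (minus tumor)/IBW. Tumor weight, final tumor size (length + width/2), and organ weights per 100 g were reported as % control.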

[2] = tested on: Rattus norvegicus; experiment: Effect on uterine weight in rat 13762 cells allografted Fischer 344 rat at 10 mg/kg, ip qd for 20 days relative to control; format: functional; details: route intraperitoneal; procedure, shortened: as §1
[3] = tested on: Rattus norvegicus; experiment: Effect on spleen weight in rat 13762 cells allografted Fischer 344 rat at 10 mg/kg, ip qd for 20 days relative to control; format: functional; details: route intraperitoneal; procedure, shortened: as §1
[4] = tested on: Rattus norvegicus; experiment: Effect on adrenal weight in rat 13762 cells allografted Fischer 344 rat at 100 mg/kg, ip qd for 20 days relative to control; format: functional; details: route intraperitoneal; procedure, shortened: as §1
[5] = tested on: Rattus norvegicus; experiment: Effect on ovarian weight in rat 13762 cells allografted Fischer 344 rat at 100 mg/kg, ip qd for 20 days relative to control; format: functional; details: route intraperitoneal; procedure, shortened: as §1
[6] = tested on: 13762; experiment: Antitumor activity against rat 13762 cells allografted in Fischer 344 rat assessed as host survival at 100 mg/kg, ip qd for 20 days; format: functional, organism-based; design: dose 100 mg/kg; procedure, shortened: as §1
[7] = tested on: 13762; experiment: Antitumor activity against rat 13762 cells allografted in Fischer 344 rat assessed as tumor weight at 10 mg/kg, ip qd for 20 days relative to control; format: functional; details: route intraperitoneal; procedure, shortened: as §1
[8] = tested on: 13762; experiment: Antitumor activity against rat 13762 cells allografted in Fischer 344 rat assessed as tumor weight at 100 mg/kg, ip qd for 20 days relative to control; format: functional; details: route intraperitoneal; procedure, shortened: as §1
[9] = tested on: Rattus norvegicus; experiment: Effect on adrenal weight in rat 13762 cells allografted Fischer 344 rat at 10 mg/kg, ip qd for 20 days relative to control; format: functional; details: route intraperitoneal; procedure, shortened: as §1
[10] = tested on: Rattus norvegicus; experiment: Effect on thymus weight in rat 13762 cells allografted Fischer 344 rat at 100 mg/kg, ip qd for 20 days relative to control; format: functional; details: route intraperitoneal; procedure, shortened: as §1
[11] = tested on: Rattus norvegicus; experiment: Toxicity in rat 13762 cells allografted in Fischer 344 rat assessed as ratio of final body weight to initial body weight at 100 mg/kg, ip qd for 20 days; format: organism-based; design: dose 100 mg/kg, route intraperitoneal; details: in vivo, 480 h; procedure, shortened: as §1
[12] = tested on: Rattus norvegicus; experiment: Toxicity in rat 13762 cells allografted in Fischer 344 rat assessed as ratio of final body weight to initial body weight at 10 mg/kg, ip qd for 20 days; format: organism-based; design: dose 10 mg/kg, route intraperitoneal; details: in vivo, 480 h; procedure, shortened: as §1
[13] = tested on: Rattus norvegicus; experiment: Effect on uterine weight in rat 13762 cells allografted Fischer 344 rat at 100 mg/kg, ip qd for 20 days relative to control; format: functional; details: route intraperitoneal; procedure, shortened: as §1
[14] = tested on: Rattus norvegicus; experiment: Androgenic activity in castrate rat assessed as seminal vesicle weight at 3 mg, sc qd for 7 days by autopsy analysis (reference value: 13.6 +/- 0.19 mg); format: functional
[15] = tested on: Rattus norvegicus; experiment: Effect on pituitary weight in rat 13762 cells allografted Fischer 344 rat at 100 mg/kg, ip qd for 20 days relative to control; format: functional, Pituitary gland cell; details: route intraperitoneal; procedure, shortened: as §1
[16] = tested on: Rattus norvegicus; experiment: Androgenic activity in castrate rat assessed as change in body weight at 3 mg, sc qd for 7 days by autopsy analysis (reference value: 88 gram); format: functional
[17] = tested on: Rattus norvegicus; experiment: Myotrophic activity in castrate rat assessed as levator ani weight at 3 mg, sc qd for 7 days by autopsy analysis (reference value: 23.6 +/- 1.08 mg); format: functional
[18] = tested on: Rattus norvegicus; experiment: Effect on spleen weight in rat 13762 cells allografted Fischer 344 rat at 100 mg/kg, ip qd for 20 days relative to control; format: functional; details: route intraperitoneal; procedure, shortened: as §1
[19] = tested on: 13762; experiment: Antitumor activity against rat 13762 cells allografted in Fischer 344 rat assessed as host survival at 10 mg/kg, ip qd for 20 days; format: functional, organism-based; design: dose 10 mg/kg; procedure, shortened: as §1
[20] = tested on: 13762; experiment: Antitumor activity against rat 13762 cells allografted in Fischer 344 rat assessed as final tumor size at 10 mg/kg, ip qd for 20 days relative to control; format: functional; details: route intraperitoneal; procedure, shortened: as §1
[21] = tested on: Rattus norvegicus; experiment: Effect on thymus weight in rat 13762 cells allografted Fischer 344 rat at 10 mg/kg, ip qd for 20 days relative to control; format: functional; details: route intraperitoneal; procedure, shortened: as §1
[22] = tested on: Rattus norvegicus; experiment: Androgenic activity in castrate rat assessed as ventrol prostate weight at 3 mg, sc qd for 7 days by autopsy analysis (reference value: 17.5 +/- 0.41 mg); format: functional, Prostate gland

Question: How did the Activity [1] turn out when `CC(=O)O[C@H]1CC[C@H]2[C@@H]3[C@@H](C)C[C@H]4CSC[C@]4(C)[C@H]3CC[C@]12C` was run?
Answer: The Activity was 105%.

Question: And the Activity [2]?
Answer: Its Activity is 124%.

Question: What about the Activity [3] of the same compound?
Answer: Its Activity is 81%.

Question: And the Activity [4]?
Answer: Its Activity is 87%.

Question: And the Activity [5]?
Answer: The Activity was 87%.

Question: What about the Activity [6] of the same compound?
Answer: The Activity was “Active”.

Question: What about the Activity [7] of the same compound?
Answer: The Activity was 85%.

Question: What about the Activity [8] of the same compound?
Answer: The Activity was 133%.

Question: What about the Activity [9] of the same compound?
Answer: The Activity was 101%.

Question: And the Activity [10]?
Answer: Its Activity is 79%.

Question: And the Ratio [11]?
Answer: Its Ratio is 1.55.

Question: And the Ratio [12]?
Answer: The Ratio was 1.5.

Question: And the Activity [13]?
Answer: Its Activity is 128%.

Question: And the Activity [14]?
Answer: The Activity was 11.8 mg.

Question: What about the Activity [15] of the same compound?
Answer: Its Activity is 90%.

Question: And the Activity [16]?
Answer: Its Activity is 90 g.

Question: And the Activity [17]?
Answer: Its Activity is 25.7 mg.

Question: What about the Activity [18] of the same compound?
Answer: Its Activity is 145%.

Question: And the Activity [19]?
Answer: The Activity was “Active”.

Question: What about the Activity [20] of the same compound?
Answer: The Activity was 85%.

Question: What about the Activity [21] of the same compound?
Answer: Its Activity is 125%.

Question: And the Activity [22]?
Answer: Its Activity is 18.6 mg.

Question: `CC(=O)O[C@H]1CC[C@H]2[C@@H]3CC[C@H]4CSC[C@]4(C)[C@H]3CC[C@]12C` was tested. Which Activity [14] did it give?
Answer: The Activity was 48.6 mg.

Question: What about the Activity [16] of the same compound?
Answer: Its Activity is 95 g.

Question: And the Activity [17]?
Answer: The Activity was 65.2 mg.

Question: And the Activity [22]?
Answer: Its Activity is 61.9 mg.

Question: For `CC(=O)O[C@H]1CC[C@H]2[C@@H]3CCC4=CC(=O)CC[C@]4(C)[C@H]3CC[C@]12C`, which Activity [4] is on record?
Answer: Its Activity is 88%.

Question: What about the Activity [5] of the same compound?
Answer: Its Activity is 65%.

Question: And the Activity [6]?
Answer: Its Activity is “Active”.

Question: What about the Activity [8] of the same compound?
Answer: The Activity was 123%.

Question: What about the Activity [10] of the same compound?
Answer: The Activity was 31%.

Question: And the Ratio [11]?
Answer: Its Ratio is 1.68.

Question: And the Activity [13]?
Answer: Its Activity is 179%.

Question: And the Activity [15]?
Answer: The Activity was 71%.

Question: And the Activity [18]?
Answer: The Activity was 100%.

Question: Which results are given for `C[C@H]1CC2=CC(=O)CC[C@]2(C)[C@H]2CC[C@]3(C)[C@@H](O)CC[C@H]3[C@H]12`?
Answer: Activity [4]: 70%; Activity [5]: 72%; Activity [6]: Active; Activity [8]: 103%; Activity [10]: 47%; Ratio [11]: 1.58; Activity [13]: 202%; Activity [15]: 73%; Activity [18]: 108%

Question: How did the Activity [4] turn out when `C[C@H]1CC2=CC(=O)CC[C@]2(C)[C@H]2CC[C@@]3(C)[C@@H](CC[C@]3(C)O)[C@H]12` [CALUSTERONE] was run?
Answer: The Activity was 73%.

Question: What about the Activity [5] of the same compound?
Answer: The Activity was 60%.

Question: And the Activity [6]?
Answer: The Activity was “Active”.

Question: What about the Activity [8] of the same compound?
Answer: The Activity was 123%.

Question: What about the Activity [10] of the same compound?
Answer: The Activity was 57%.

Question: What about the Ratio [11] of the same compound?
Answer: Its Ratio is 1.64.

Question: What about the Activity [13] of the same compound?
Answer: The Activity was 148%.

Question: And the Activity [15]?
Answer: The Activity was 80%.

Question: What about the Activity [18] of the same compound?
Answer: The Activity was 115%.

Question: `CC(=O)O[C@H]1CC[C@H]2[C@@H]3[C@@H](C)C[C@H]4CC(=O)CC[C@]4(C)[C@H]3CC[C@]12C` was tested. Which Activity [1] did it give?
Answer: The Activity was 77%.

Question: And the Activity [2]?
Answer: The Activity was 143%.

Question: What about the Activity [3] of the same compound?
Answer: The Activity was 77%.

Question: What about the Activity [4] of the same compound?
Answer: The Activity was 68%.

Question: And the Activity [5]?
Answer: Its Activity is 62%.

Question: And the Activity [6]?
Answer: Its Activity is “Active”.

Question: What about the Activity [7] of the same compound?
Answer: The Activity was 84%.

Question: What about the Activity [8] of the same compound?
Answer: The Activity was 132%.

Question: What about the Activity [9] of the same compound?
Answer: Its Activity is 68%.

Question: What about the Activity [10] of the same compound?
Answer: Its Activity is 48%.

Question: What about the Ratio [11] of the same compound?
Answer: The Ratio was 1.81.

Question: What about the Ratio [12] of the same compound?
Answer: Its Ratio is 1.58.

Question: What about the Activity [13] of the same compound?
Answer: Its Activity is 151%.

Question: What about the Activity [14] of the same compound?
Answer: The Activity was 45.8 mg.

Question: What about the Activity [15] of the same compound?
Answer: The Activity was 56%.

Question: And the Activity [16]?
Answer: The Activity was 90 g.

Question: What about the Activity [17] of the same compound?
Answer: The Activity was 63.3 mg.

Question: What about the Activity [18] of the same compound?
Answer: The Activity was 108%.

Question: What about the Activity [19] of the same compound?
Answer: Its Activity is “Active”.

Question: And the Activity [20]?
Answer: The Activity was 90%.

Question: And the Activity [21]?
Answer: Its Activity is 71%.

Question: What about the Activity [22] of the same compound?
Answer: Its Activity is 81.4 mg.

Question: Which Activity [14] does the source give for `CCC(=O)O[C@H]1CC[C@H]2[C@@H]3CCC4=CC(=O)CC[C@]4(C)[C@H]3CC[C@]12C` [TESTOSTERONE PROPIONATE] here?
Answer: Its Activity is 65.9 mg.

Question: What about the Activity [16] of the same compound?
Answer: The Activity was 98 g.

Question: And the Activity [17]?
Answer: Its Activity is 68.2 mg.

Question: What about the Activity [22] of the same compound?
Answer: Its Activity is 126 mg.
